Laboratory results published in ChEMBL document CHEMBL2346499, “Small molecule modulators of Wnt/β-catenin signaling” (Bioorg Med Chem Lett, 2013).
The source made the active and inactive calls. No cut-off for these calls is given here.

How the values were obtained:
[1] = molecular target: Frizzled-1 (Homo sapiens) (UniProt Q9UP38); experiment: Induction of internalization of Frizzled1-GFP (unknown origin) expressed in human U2OS cells at 12.5 uM after 6 hrs by confocal microscopy; format: cell-based
[2] = Induction of Wnt3A/beta-catenin signaling in HEK293 cells after 8 hrs by TOPflash reporter assay; format: cell-based; conditions: Homo sapiens
Procedure, shortened: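 HEK293 cells carrying TOPflash reporter, treated with or without Wnt3A conditioned medium (5% as reference sample) plus compound at the indicated concentrations for 8 hrs; luciferase read as relative luciferase units; significance versus Wnt3A-only sample by t test.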

Sequence of Frizzled-1 (Homo sapiens) (Q9UP38 70-647 limits assumed): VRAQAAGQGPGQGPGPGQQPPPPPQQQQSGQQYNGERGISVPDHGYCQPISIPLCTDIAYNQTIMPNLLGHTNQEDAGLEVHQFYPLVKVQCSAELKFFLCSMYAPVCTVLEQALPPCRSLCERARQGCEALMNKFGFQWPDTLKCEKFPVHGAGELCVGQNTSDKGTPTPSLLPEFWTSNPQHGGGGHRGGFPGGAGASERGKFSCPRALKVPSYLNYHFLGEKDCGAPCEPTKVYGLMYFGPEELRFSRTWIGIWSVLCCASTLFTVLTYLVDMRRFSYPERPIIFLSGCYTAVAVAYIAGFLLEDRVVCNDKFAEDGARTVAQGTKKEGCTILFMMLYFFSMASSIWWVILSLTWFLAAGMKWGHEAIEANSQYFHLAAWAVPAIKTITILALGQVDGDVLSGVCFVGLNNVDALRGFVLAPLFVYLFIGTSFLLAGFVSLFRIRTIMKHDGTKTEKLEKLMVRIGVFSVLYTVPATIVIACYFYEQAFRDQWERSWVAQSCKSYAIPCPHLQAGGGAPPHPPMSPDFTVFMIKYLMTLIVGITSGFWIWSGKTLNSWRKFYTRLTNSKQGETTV

With `O=C(Nc1ccc([N+](=O)[O-])cc1Cl)c1cccc(Cl)c1` the Activity [1] was “inactive”.
In the case of `O=C(Nc1ccc(Br)cc1)c1cc(Br)cc(Br)c1O`, the Activity [1] is reported as “inactive”.
For `O=C(Nc1ccc(Oc2ccc(Cl)cc2)c(Cl)c1)c1cc(I)cc(I)c1O`, the Activity [1] was “inactive”.
With `O=C(Nc1ccc([N+](=O)[O-])cc1Cl)c1ccccc1O` the Activity [1] was “Active”.
With `O=C(Nc1cc(Cl)cc(Cl)c1O)c1c(O)c(Cl)cc(Cl)c1Cl` the Activity [1] was “inactive”.
With `O=C(Nc1ccccc1[N+](=O)[O-])c1cc(Cl)ccc1O` the Activity [1] was “inactive”.
In the case of `O=C(Nc1ccc([N+](=O)[O-])cc1)c1cc(Cl)ccc1O`, the Activity [1] is reported as “Active”.
With `O=C(Nc1cccc([N+](=O)[O-])c1)c1cc(Cl)ccc1O` the Activity [1] was “inactive”.
For `Cc1cc(C(C#N)c2ccc(Cl)cc2)c(Cl)cc1NC(=O)c1cc(I)cc(I)c1O` (stereo not given), the Activity [1] was “inactive”.
In the case of `COc1cc([N+](=O)[O-])ccc1NC(=O)c1cc(Cl)ccc1O`, the Activity [1] is reported as “Active”.
With `O=C(Nc1ccc(NS(=O)(=O)c2ccc(Cl)cc2)cc1Cl)c1cc(Cl)ccc1O` the Activity [1] was “inactive” and the Activity [2] was “Dose-dependent effect”.
With `[N-]=[N+]=NCCOCCOCCOc1cc([N+](=O)[O-])ccc1NC(=O)c1cc(Cl)ccc1O` the Activity [1] was “Active”.
For `COc1ccc(Cl)cc1C(=O)Nc1ccc([N+](=O)[O-])cc1Cl`, the Activity [1] was “inactive”.
With `[N-]=[N+]=Nc1ccc(NC(=O)c2cc(Cl)ccc2O)c(Cl)c1` the Activity [1] was “Active”.
For `O=C(Nc1ccc([N+](=O)[O-])cc1)c1cc(Br)ccc1O`, the Activity [1] was “Active”.
In the case of `O=C(Nc1ccc([N+](=O)[O-])cc1Cl)c1cc(Br)ccc1O`, the Activity [1] is reported as “Active”.
With `O=C(Nc1ccc([N+](=O)[O-])cc1Br)c1ccccc1O` the Activity [1] was “Active”.
With `Nc1ccc(NC(=O)c2cc(Cl)ccc2O)c(Cl)c1` the Activity [1] was “inactive”.
In the case of `O=C(Nc1ccc([N+](=O)[O-])cc1Cl)c1cc(Cl)ccc1O` [NICLOSAMIDE], the Activity [1] is reported as “Active”.
